# Assay outcomes from PubChem.
# Hsp70 activator = Hsp70 transcriptional activation, primary screen | 0.04% of 200,000 active | HeLa Hsp70 promoter luciferase reporter, luminescence; scaled: vehicle 0, proteasome-inhibitor control 100% | activation, % at 10 µM;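 active means activation above the mean across all tested compounds plus 3 SD, cutoff set per campaign, cut at about 5.5% in these data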;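 further: 100% = MG132 at 30 µM as the positive control and 0% = DMSO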
# NPY-Y2 antag = antagonists of human neuropeptide Y receptor Y2 | P49146 | NPY-Y2 expressing cells, antagonist mode | inhibition, % at 2.7 µM | 0.99% of 140,000 active | AID 793; in the data active means inhibition above about 17%;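 further: 0% = vehicle with agonist challenge and 100% = reference antagonist with challenge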
# Target sequence (P49146 whole entry, looked up): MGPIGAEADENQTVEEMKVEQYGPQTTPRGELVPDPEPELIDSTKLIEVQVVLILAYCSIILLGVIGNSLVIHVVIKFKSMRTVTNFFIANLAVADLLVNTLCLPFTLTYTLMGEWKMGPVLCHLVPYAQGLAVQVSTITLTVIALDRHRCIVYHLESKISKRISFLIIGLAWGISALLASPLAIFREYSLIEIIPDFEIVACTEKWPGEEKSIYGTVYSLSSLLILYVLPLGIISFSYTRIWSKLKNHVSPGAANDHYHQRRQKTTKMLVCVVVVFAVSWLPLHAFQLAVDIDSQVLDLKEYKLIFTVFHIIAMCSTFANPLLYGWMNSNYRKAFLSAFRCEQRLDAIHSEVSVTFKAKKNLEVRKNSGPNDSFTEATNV
# Wee1 degr inh = inhibitors of human Wee1 degradation. HeLa Luc-Wee1K328M stability, luciferase luminescence; 100% = proteasome inhibitor MG132 effect. P30291. 1.2% of 220,000 active. reporter increase, % at 5 µM;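 active means activation above the mean of all tested compounds plus 3 SD, set per screening run, cut at about 8.8% in these data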;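 further: cells exposed to compound for 20 h before luminescence read; 0% = DMSO alone and 100% = MG132 at 30 µM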
# NPY2 pot ag = potentiates or activates human NPY-Y2 receptor | P49146 | cells expressing NPY-Y2, potentiator/agonist read-out | activation, % at 3.6 µM | 0.45% of 220,000 active; in the data active means activation above about 27%;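 further: cells stimulated with NPY near EC25 plus isoproterenol at EC100; 0% = vehicle plus submaximal agonist and 100% = vehicle plus saturating agonist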
# NPY Y1 blocker = NPY-Y1 (human) receptor antagonism | 1% of 200,000 active | HEK293-CNG Y1 cells, membrane potential fluorescence; NPY at EC95, then isoproterenol | inhibition, % at 3.6 µM | AID 1040 | P25929;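 active means inhibition above the campaign mean inhibition of all tested compounds plus 3 SD, cut at about 20% in these data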;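 further: 0% = DMSO wells given NPY plus isoproterenol and 100% = isoproterenol alone without NPY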
#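 Assay system: HEK293 Y1/CNG channel cell line; Doses: single compound dose of 3.6 µM, 0.4% DMSO; Timing: dye 3 h, compound 60 min room temperature, stimulation 45 min; Technique: Membrane-potential fluorescent dye readout; Measure: % inhibition of NPY effect.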
# NPY1 pot ag = human NPY-Y1 potentiation or agonism, primary screen; NPY-Y1 expressing cells, potentiator/agonist activation; activation, % at 3.6 µM; 0.37% of 220,000 active; in the data active means activation above about 33%, passing the limit was not always enough;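 further: cells stimulated with NPY at EC10 then isoproterenol at EC100; 0% = low agonist plus stimulus and 100% = saturating agonist plus stimulus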
# NPY-Y1 pot conf = human NPY-Y1 potentiation or agonism, confirmation; 20% of 280 active; activation, % at 3.6 µM; shares compounds with NPY1 pot ag; AID 1546; cell-based NPY-Y1 potentiator/agonist assay; in the data active means activation above about 45%;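 further: cells challenged with NPY at its EC10 plus isoproterenol stimulus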
# NPY-Y2 counter = potentiates or activates NPY-Y2, counter-screen for NPY-Y1 hits | activation, % at 3.6 µM | AID 1649 | shares compounds with NPY1 pot ag | HEK293-CNG cells, membrane-potential fluorescence (FLIPR), 1536-well | 20% of 280 active; in the data active means activation above about 33%
# NPY-Y1 ag = activates human NPY-Y1, counter-screen for NPY-Y1 potentiators | AID 1697 | HEK293 Y1-CNGC, membrane potential fluorescence, agonist mode | shares compounds with NPY1 pot ag | activation, % at 3.6 µM | 50% of 280 active;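 active means percent activation above the mean of DMSO-only control wells plus 3 SD of those wells, cut at about 18% in these data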;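 further: cells challenged with isoproterenol plus Ro 20-1724 with no NPY in test wells; Y1 agonism lowers isoproterenol-driven cAMP and reduces probe fluorescence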
# NPY-Y2 agonist = counter-screen for NPY-Y1 potentiators or agonists: agonists of NPY-Y2 | shares compounds with NPY1 pot ag | HEK293 Y2-CNGC, membrane potential fluorescence, agonist mode | activation, % at 3.6 µM | 67% of 280 active | AID 1698;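 active means activation above the solvent-only control wells' mean plus 3 SD, cut at about 11% in these data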;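 further: 0% = DMSO with isoproterenol and 100% = 40 nM NPY maximal response; agonism lowers cAMP so well fluorescence drops in active wells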
# CNGC inh 2 = counter-screen for NPY-Y1 potentiators or agonists: CNG channel inhibitors; shares compounds with NPY1 pot ag; HEK293-CNG parental, isoproterenol cAMP, membrane potential fluorescence; inhibition, % at 3.6 µM; 42% of 280 active;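 active means inhibition above the mean of stimulated solvent-only control wells plus 3 SD, cut at about 22% in these data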;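 further: 0% = isoproterenol-stimulated DMSO wells and 100% = unstimulated DMSO wells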
# * marks the source's active call; other numbers are inactive results; . = no result shown. Hits are enriched below; roughly 3% of the tested compounds scored in any of these assays.
SMILES,Hsp70 activator,NPY-Y2 antag,Wee1 degr inh,NPY2 pot ag,NPY Y1 blocker,NPY1 pot ag,NPY-Y1 pot conf,NPY-Y2 counter,NPY-Y1 ag,NPY-Y2 agonist,CNGC inh 2
COCCNC(=O)C(c1ccc(C)o1)N(C(=O)c1snc(C(N)=O)c1N)c1cc(C)cc(C)c1 (stereo not given),0,4,1,3,4,-6,.,.,.,.,.
CCCCn1nnc(NC(=O)C(c2ccccc2)c2ccccc2)n1,0,.,-1,-17,2,64*,-8,-5,-2,7,0
Cc1ccccc1NCC(=O)N/N=C/c1c[nH]c2ccccc12,0,.,2,15,-10,46*,29,25,27*,18*,29*
COCC(=O)NCCNc1nc2ccc(C)cc2cc1C,0,3,-1,-1,0,-18,.,.,.,.,.
CN(C)CCCNc1cc(C(C)(C)C)nc2c(-c3ccccc3)cnn12,.,.,2,27,.,55*,41,34*,25*,20*,35*
Cc1ccc(S(=O)(=O)Nc2nc3ccccc3nc2Nc2cccc(S(=O)(=O)N3CCCC3)c2)cc1,0,.,-4,18,-14,45*,74*,71*,67*,65*,44*
CC(=O)Nc1ccc(S(=O)(=O)NCCC(=O)NCCc2ccc(F)cc2)cc1,0,-1,0,15,6,62*,10,1,-5,10,0
CN(Cc1ccsc1)C(=O)CCc1nnc(Cc2c[nH]c3ccccc23)o1,0,.,3,-19,5,-23,.,.,.,.,.
CCOC(=O)c1cc2occc2n1Cc1c(F)cccc1Cl,0,7,-1,11,3,-29,.,.,.,.,.
Cc1cccnc1NC1CCCCC1,0,.,2,3,-1,3,.,.,.,.,.
Cc1cccc(N2CCN(Cc3nc(-c4cccc(Cl)c4)oc3C)CC2)n1,0,.,3,-28,19,-20,.,.,.,.,.
CCCCCCCCCCCCCCCCn1cc[n+](CC(C)=O)c1,0,.,-2,23,-4,58*,58*,25,38*,19*,28*
COc1ccc(N2CCN(/C(=N\S(=O)(=O)c3ccccc3)Nc3nc(C)cc(C)n3)CC2)cc1,1,3,2,-15,3,-20,.,.,.,.,.
CC(C)n1cc([C@@H]2C[C@H]3CN(Cc4cccc(Cl)c4)C(=O)[C@]34CCCN24)cn1,0,.,-2,1,0,16,.,.,.,.,.
COC(=O)c1cc(C(=O)c2ccc(Cl)cc2)n2c(=O)/c(=C\N(C)C)sc12,0,.,-2,16,-9,35*,14,12,19*,12*,11
Brc1ccc(C=Nc2ccc(Nc3ccccc3)cc2)s1,0,2,0,16,0,40*,2,2,9,17*,8
CCOC(=O)N1CCN(C(=O)CN(C2CCCCC2)S(=O)(=O)c2c(C)cc(C)cc2C)CC1,0,1,-2,-21,3,71*,-7,-5,-13,4,-8
N#CC(C#N)=NNc1ccc([N+](=O)[O-])cc1,.,.,5,33,.,51*,40,32,37*,36*,32*
O=S(=O)(Nc1ccc(Cl)cc1)c1ccc(N2CCOCC2)c(NC(=S)NCCN2CCOCC2)c1,0,.,2,5,2,5,.,.,.,.,.
O=C(O)c1ccc(OCCOc2ccccc2)cc1,.,.,-1,-4,.,10,.,.,.,.,.
CN(C)CCOc1ccccc1C(C)(C)C,0,2,-2,-19,1,-24,.,.,.,.,.
CCN(CC)C(=O)N1CCc2ccccc2C1CN1C(=O)c2ccccc2C1=O (stereo not given),0,8,5,-8,5,-13,.,.,.,.,.
CCCN1C(=O)/C(=C/c2ccc(OCC(=O)OCC)cc2)NC1=S,0,.,0,22,-7,78*,122*,101*,110*,105*,100*
COc1ccc(C)cc1N=Nc1ccc(O)c2ncccc12,-1,.,-2,20,-10,47*,49*,42*,57*,53*,51*
CC1CCc2nc3ccccc3c(C(=O)OCC(=O)NC3CCS(=O)(=O)C3)c2C1 (stereo not given),0,.,-5,-2,3,0,.,.,.,.,.
SMILES,Hsp70 activator,NPY-Y2 antag,Wee1 degr inh,NPY2 pot ag,NPY Y1 blocker,NPY1 pot ag,NPY-Y1 pot conf,NPY-Y2 counter,NPY-Y1 ag,NPY-Y2 agonist,CNGC inh 2
Nc1nc(Cl)cc(N2CCC(c3cc(-c4ccc(Cl)cc4)n[nH]3)CC2)n1,0,-2,-2,33,-5,55*,15,15,1,15*,6
O=C(Nc1ccc(C(O)(C(F)(F)F)C(F)(F)F)cc1)c1ccc(Cl)c([N+](=O)[O-])c1,0,-6,-1,26,-14,46*,50*,50*,41*,40*,51*
CC1N(C)c2cc(NC(=O)c3ccco3)c(P(=O)(Nc3ccc([N+](=O)[O-])cc3)N3CCOCC3)cc2C1(C)C (stereo not given),0,.,2,22,-9,37*,37,25,17,29*,24*
CCN1CCC(NC(=O)Nc2cccc(C(F)(F)F)c2)CC1,0,.,2,0,-1,36*,2,2,-2,-4,7
CN(C)n1cccc1/C=C(\C#N)S(=O)(=O)c1ccc(Cl)cc1,.,.,-2,9,.,-24,.,.,.,.,.
CC(C)c1ccc2[nH]c(O)c(N=NC(=O)c3cccc(S(=O)(=O)Nc4cccc(Cl)c4)c3)c2c1,.,.,11*,-8,.,50*,29,23,24*,28*,20
CCc1ccc(OCC(=O)N/N=C\c2ccco2)c([N+](=O)[O-])c1,0,0,0,-8,-1,15,.,.,.,.,.
COc1ccc(OCC(O)CN2CCN(c3ccc(Cl)cc3)CC2)cc1 (stereo not given),.,.,2,-7,.,16,.,.,.,.,.
Cc1cccc(C)c1Nc1c(-c2ccccn2)nc2ccccn12,0,.,-3,27,-7,46*,48*,34*,39*,41*,31*
